# RGS4 inh = RGS4 inhibitors, primary screen, cell-based, HEK293 M3R inducible RGS4, calcium flux | hit rate 0.45% among 310,000 | Regulator of G-protein signaling 4 (Homo sapiens), P49798 | Fluo-4 calcium flux; active compounds read high; triggered by carbachol at its EC20 | AID 463165, 2010 | B-score at 10 µM;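 active means B-score, a plate-corrected calcium signal, over three deviations above library mean, with baseline fluorescence within five deviations of library mean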;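 further: RGS4 expression induced by doxycycline in cells with stable M3 receptor; B-score is computed from the integrated fluorescence ratio over baseline after carbachol; higher B-score means a larger calcium signal and so more RGS4 inhibition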
# Target sequence (P49798 whole entry, looked up): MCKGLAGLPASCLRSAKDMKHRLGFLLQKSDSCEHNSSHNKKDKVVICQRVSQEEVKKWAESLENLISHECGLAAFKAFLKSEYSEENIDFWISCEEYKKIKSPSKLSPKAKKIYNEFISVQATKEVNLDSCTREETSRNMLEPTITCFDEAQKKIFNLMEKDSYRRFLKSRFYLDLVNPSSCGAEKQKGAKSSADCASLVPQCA
# RGS4 act = RGS4 potentiators or activators, primary screen, cell-based, HEK293 M3R inducible RGS4, calcium flux; hit rate 0.92% among 310,000; AID 463111, 2010; B-score at 10 µM; carbachol calcium flux Fluo4; active compounds read low;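 active means B-score of the integrated calcium signal more than 4 SD below the library mean, with starting fluorescence not abnormally high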;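 further: negative B-score means reduced calcium response which marks RGS4 activation or potentiation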
#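 test system = HEK293 cells with stable M3R and inducible RGS4 | schedule = recording 10 s baseline at 1 Hz, 100 s post-agonist | technique = Fluo4-AM (2 µM) calcium-flux fluorescence, kinetic read | measure = Agonist-evoked peak-minus-minimum fluorescence over baseline, integrated ratio, B score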
# MrgX1 antag = antagonists of human MrgX1 receptor, primary screen, HEK293 cells, Fluo-4 calcium flux; Mas-related G-protein coupled receptor member X1 (Homo sapiens), Q96LB2; BAM8-22 antagonism; active compounds read low; B-score at 10 µM; hit rate 1.3% among 310,000; AID 588676, 2011;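 active means calcium-response B-score plate-corrected more than 3 library SD below zero, starting fluorescence within 5 deviations, no agonist response on first addition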;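 further: peak minus trough fluorescence over baseline after final BAM8-22 challenge near maximal dose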
# Target sequence (Q96LB2 whole entry, looked up): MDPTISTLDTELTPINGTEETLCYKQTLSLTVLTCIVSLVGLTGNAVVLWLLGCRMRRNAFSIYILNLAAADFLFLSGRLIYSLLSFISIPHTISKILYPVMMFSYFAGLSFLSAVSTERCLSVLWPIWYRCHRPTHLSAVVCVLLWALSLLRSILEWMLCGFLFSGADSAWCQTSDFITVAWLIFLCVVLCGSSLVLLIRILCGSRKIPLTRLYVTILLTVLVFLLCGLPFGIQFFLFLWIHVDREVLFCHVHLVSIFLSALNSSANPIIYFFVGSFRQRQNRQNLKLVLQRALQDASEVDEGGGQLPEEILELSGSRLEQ
# MrgX1 allo act = positive allosteric modulators of MrgX1, primary screen, HEK293 cells, Fluo-4 calcium flux. Mas-related G-protein coupled receptor member X1 (Homo sapiens), Q96LB2. B-score at 10 µM. FDSS; active compounds read high. AID 588675, 2011. hit rate 0.63% among 310,000;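 active means plate-corrected calcium response at least 3 library SD above typical, normal starting fluorescence, not activating the receptor alone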;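 further: compound read alongside a low EC10 to EC30 dose of BAM8-22 agonist; peak minus trough fluorescence over baseline measured at the second addition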
# MrgX1 agonist = agonists of human MrgX1 receptor, primary screen, HEK293 cells, Fluo-4 calcium flux. Mas-related G-protein coupled receptor member X1 (Homo sapiens), Q96LB2. Fluo-4 calcium fluorescence, agonist mode; active compounds read high. B-score at 10 µM. hit rate 0.44% among 310,000. AID 588627, 2011;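 active means calcium response B-score plate-corrected fluorescence ratio at least 3 library SD, with starting fluorescence B-score inside 5 SD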
#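 Assay system: stable human MrgX1 HEK293 cell line. Quantity: 15,000 cells per well. Schedule: cells plated overnight, dye loaded 0.5 h 37 °C, 0.5 h room temperature. Detection: Fluo-4 NW calcium-flux fluorescence, kinetic read. Read-out basis: peak-minus-minimum fluorescence over baseline, converted to B scores. Control set: positive and negative control wells on each plate.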
# Numbers without * were called inactive; i = inactive; . = not tested or not shown. In the library only some 3.5% were active in any assay of this set; here they are far more common.
SMILES,RGS4 inh,RGS4 act,MrgX1 antag,MrgX1 allo act,MrgX1 agonist
CC1(C)CC(=O)c2c(O)cc(OCC(=O)Nc3ccc(S(N)(=O)=O)cc3)cc2O1,i,i,i,i,i
CCCn1c(N)c(N(CCOC)C(=O)c2cccc(Cl)c2)c(=O)[nH]c1=O,i,i,i,i,i
O=c1cc(-c2ccccc2)c2ccc(O)c(CN3CCCCC3)c2o1,i,i,i,i,i
CCCCn1c(=O)c2ccccc2n2c(=S)[nH]nc12,i,i,-5.4*,i,i
Cc1nc(NCCc2ccc(F)cc2)c(C#N)c(C)c1[N+](=O)[O-],i,i,i,i,38*
CCN(C(=O)CSc1nnc(-c2ccncc2)n1Cc1ccccc1)C1CCS(=O)(=O)C1 (configuration not stated),i,i,i,i,i
Cc1ccc(C(=O)Nc2nnc(NC(=S)Nc3ccccc3)s2)cc1,i,i,i,i,i
O=C(O)CC(NNC(=O)c1ccccc1)C(=O)Nc1ccc([N+](=O)[O-])cc1 (configuration not stated),i,i,i,i,i
CCOc1ccc(/C=N/NC(=O)Cc2cccs2)cc1,i,i,i,i,i
CSC1=NCCN1C(=O)COc1ccccc1,i,i,i,i,i
CC1=NN(c2ccc(Br)cc2)C(=O)/C1=C/c1cccs1,i,i,i,14*,i
Cc1c(CCC(=O)O)c(=O)oc2c(C)c3occ(-c4ccc(Cl)cc4)c3cc12,i,i,i,6.6*,i
CCN(CC)CCOC(=O)C1c2ccccc2Oc2ccccc21,i,-11*,i,i,i
O=C(OCc1ccccc1)C1CCCN1C(=O)c1ccccc1[N+](=O)[O-] (configuration not stated),i,i,i,i,i
O=C(CN(Cc1ccc(F)cc1)C(=O)CCC(=O)Nc1nccs1)NCc1ccccc1,i,i,i,i,i
C=CCN=c1scc(-c2ccccc2)n1/N=C/c1ccccn1,i,i,i,14*,i
O=C(Nc1cccc(C(F)(F)F)c1)c1ccc2nc(-c3ccco3)c(-c3ccco3)nc2c1,i,i,-5.6*,i,i
Cc1ccc(SCCNC(=O)c2ccc([N+](=O)[O-])c(C)c2)cc1,i,i,i,i,i
O=c1c(Cl)c2oc3ccccc3nc-2c2ccccc12,i,i,-5.7*,i,i
Cc1nn(-c2ccccc2)c(N2CCCC2)c1/C=N/Nc1ccc(S(=O)(=O)Nc2ccccc2)cc1[N+](=O)[O-],i,i,-5.1*,i,i
Cc1c(NC(=O)C(C)OC(=O)c2ccc(NC(=O)CC#N)cc2)c(=O)n(-c2ccccc2)n1C (configuration not stated),i,i,i,i,i
O=C(/C=C/c1ccccc1)c1ccccn1,i,i,i,i,39*
C(=N\c1nc2ccccc2[nH]1)/c1cccs1,i,i,i,i,30*
CSc1nnc2c3cc(F)ccc3n(Cc3ccccc3)c2n1,i,i,i,i,i
CCc1ccccc1NC(=S)N(CCN1CCOCC1)C1CCN(C(C)=O)CC1,i,i,i,i,i
SMILES,RGS4 inh,RGS4 act,MrgX1 antag,MrgX1 allo act,MrgX1 agonist
COc1ccc(N2CCN(C(=O)c3ccc4c(c3)NC(=O)C(CSCc3cccc(F)c3)N4)CC2)cc1 (configuration not stated),i,i,i,i,36*
COc1ccc(OCc2nnc(SCC(=O)c3c(N)n(C)c(=O)n(C)c3=O)n2-c2ccccc2F)cc1,i,i,i,i,i
O=C(CCc1nnc(-c2ccccc2)o1)NCc1cc(F)ccc1F,i,i,i,i,i
CN(C)C1=NC[C@H](Cc2ccccc2)N1CC1CCC(C(C)(C)C)CC1 (some centres not stated),i,i,-6.2*,i,i
COc1cc(NC(=O)NCC2CCN(Cc3ccccc3C)CC2)cc(OC)c1OC,i,-7*,i,i,i
CC(C)N=C(N)N=C(N)Nc1ccc(Cl)cc1,.,.,i,i,i
CC(C)CNC(=O)/C(C#N)=C1\N=C(NC(=O)c2ccco2)c2ccccc21,i,i,-4.8*,i,i
Cc1ccc(S(=O)(=O)NNC(=O)NC23CC4CC(CC(C4)C2)C3)cc1,i,i,i,i,28*
CC(OC(=O)Cc1ccccc1[N+](=O)[O-])C(=O)Nc1ccc(Cl)cn1 (configuration not stated),i,i,i,i,i
COc1ccc(OC)c(NC(=O)C2CCN(C(=O)C3CC(=O)N(c4ccc(C)cc4)C3)CC2)c1 (configuration not stated),i,i,i,i,i
O=C(N/N=C/c1cc(Cl)cc([N+](=O)[O-])c1O)c1cc(-c2ccccn2)nc2ccccc12,i,i,-5.5*,i,i
CCOC(=O)c1ccccc1OCc1cc(/C=N/NC(=O)c2cccnc2)ccc1OC,i,-7.9*,i,i,i
O=S(=O)(Nc1ccc2c(c1)OCO2)c1cccs1,i,i,i,i,i
Cc1c(NS(=O)(=O)c2cc(C(=O)NCc3ccco3)cc(Cl)c2Cl)c(=O)n(-c2ccccc2)n1C,i,i,i,i,i
Cc1nn(-c2ccc(Cl)cc2)c(=O)c2ccccc12,i,i,i,i,i
O=C(CSc1nc(C2CC2)nc2ccccc12)N1c2ccccc2Sc2ccccc21,i,i,i,i,i
O=C(Cc1ccccc1)Nc1cccc(-c2nnc(-c3ccco3)o2)c1,i,i,i,i,i
O=C(NCc1ccc(Cl)cc1)c1cccc(NC(=O)c2ccccc2)c1,i,i,i,i,i
CN(C)S(=O)(=O)n1cc(/C=C(\NC(=O)c2ccccc2F)C(=O)NCCCn2ccnc2)c2ccccc21,i,-9.6*,.,.,.
CN(C)C(=O)c1ccc(NC(=O)c2ccc(-c3ccc(Cl)cc3)o2)cc1,i,i,i,i,i
CCOC(=O)C1(CCc2ccccc2)CCN(Cc2ccc(C(=O)OC)cc2)CC1,i,i,i,i,i
Cc1c(Cl)ccc2c(C(N)=O)cc(-c3ccccn3)nc12,i,i,i,i,i
C/C(=N\N(Cc1ccccc1)c1ccccc1)c1ccncc1,i,-9.2*,i,i,i

# Source: PubChem (Johns Hopkins Ion Channel Center)
